Assay results from different studies.
Protocols differ between the studies behind these lines.
Target: Death-associated protein kinase 1 (DAPK1, Homo sapiens, UniProt P53355)

Structure (SMILES) | assay | setting | remaining binding [%]
c1ccc(N2CCN(Cc3nc4ccccc4[nH]3)CC2)nc1 | binding, competition with immobilised ligand | 1 µM | 100
N[C@@H]1CCN(c2nccc(-c3cnn4ncccc34)n2)C1 | binding | 1 µM | 97
c1cncc(-c2cccc(Nc3nccc(NC4CCCCC4)n3)c2)c1 | binding, competition with immobilised ligand | 10 µM | 90
COc1cc(-c2cn(C3CCc4c(F)cccc4N(CC(F)(F)F)C3=O)nn2)ccc1-n1cnc(C)c1 (stereo not drawn) | cell-free assay, competition with immobilised ligand | 1 µM | 99
COc1cnc(Nc2cccc(S(N)(=O)=O)c2)nc1N1CCN(c2ccccc2)C(=O)C1 | binding, competition with immobilised ligand | 1 µM | 95
O=C(c1ccc(Nc2nccc(-c3cc4ccccc4s3)n2)cc1)N1CCC(N2CCCC2)CC1 | binding, competition with immobilised ligand | 1 µM | 13
COc1cnc(Nc2cccc(S(N)(=O)=O)c2)nc1N1CCN(c2ccccc2)CC1 | binding, competition with immobilised ligand | 1 µM | 83
CN(C)c1ncc(F)c(-c2cnn3ncccc23)n1 | binding | 1 µM | 100
O=C1CCc2cc(Nc3cc(OC4CCOCC4)c([N+](=O)[O-])cc3Cl)ccc2N1 | cell-free assay, competition with immobilised ligand | 1 µM | 90
CCN1CCN(Cc2ccc(C(=O)Nc3ccc(C)c(Oc4ccc5c(c4)CC(=O)N5)c3)cc2C(F)(F)F)CC1 | binding, competition with immobilised ligand | 1 µM | 100
O=C(NCCCN1CCOCC1)c1ccc(Nc2ncc(Cl)c(-c3ccc(Cl)s3)n2)cc1 | binding, competition with immobilised ligand | 1 µM | 22
Cc1cnn2ncc(-c3ccnc(N(C)C)n3)c2c1 | binding | 1 µM | 74
Cc1cnc(Nc2ccc(C(=O)N3CCC(N4CCCC4)CC3)cc2)nc1-c1cc2ccccc2s1 | binding, competition with immobilised ligand | 1 µM | 16
C[C@@H]1CCN(c2nccc(-c3cnn4ncccc34)n2)C1 | binding | 1 µM | 79
O=C(Nc1c[nH]nc1C(=O)NC1CCNCC1)c1cc(F)cc(F)c1 | binding, competition with immobilised ligand | 1 µM | 100
Cn1nc(C(=O)NCc2ccc(C(=O)O)cc2)cc1-c1ccc2[nH]ccc2c1 | cell-free assay, competition with immobilised ligand | 0.1 µM | 97
CN(C)c1nccc(-c2cnn3ncccc23)n1 | binding | 1 µM | 100
C[C@H](c1ccc(F)cc1)N(Cc1cccc(C(=O)O)c1)C(=O)c1cnc2ccccc2c1 | cell-free assay, competition with immobilised ligand | 1 µM | 97
C=CC(=O)N1CCC(C(=O)NCC(=O)N2CCN(c3nc(-c4cnc(N)nc4C(F)F)nc(N4CCOCC4)n3)CC2)CC1 | binding, competition with immobilised ligand | 1 µM | 96
CNCc1ccccc1-c1csc([C@H](C)Nc2nc(C)nc3cc(OC)c(OC)cc23)c1 | cell-free assay, competition with immobilised ligand | 1 µM | 100
COc1ncc2cc3ccccc3nc2c1C#N | cell-free assay, competition with immobilised ligand | 5 µM | 95
